The molecules below were run against T1, Alpha-1A adrenergic receptor (Cavia porcellus) (UniProt Q9WU25) (assay: Inverse agonist activity at alpha1A adrenoceptor in guinea pig thoracic aorta assessed as inhibition of ca2+-induced IRT at 10 nM after 30 mins).
T1 sequence (whole entry): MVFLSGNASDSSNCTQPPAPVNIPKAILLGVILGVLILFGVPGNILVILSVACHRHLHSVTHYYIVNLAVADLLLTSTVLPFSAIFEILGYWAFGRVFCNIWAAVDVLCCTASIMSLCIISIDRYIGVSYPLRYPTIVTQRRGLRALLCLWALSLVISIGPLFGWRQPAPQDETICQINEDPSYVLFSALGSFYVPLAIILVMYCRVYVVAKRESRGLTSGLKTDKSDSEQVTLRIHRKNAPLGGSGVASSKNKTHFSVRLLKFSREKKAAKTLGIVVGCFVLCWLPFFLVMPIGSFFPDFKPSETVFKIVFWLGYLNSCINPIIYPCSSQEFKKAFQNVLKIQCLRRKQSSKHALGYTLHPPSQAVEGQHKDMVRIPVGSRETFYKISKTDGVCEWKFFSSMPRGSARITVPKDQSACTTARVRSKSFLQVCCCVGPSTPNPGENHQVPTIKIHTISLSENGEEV
Format: functional, tissue-based
Procedure, shortened: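 Tissue in Krebs equilibrated 1 h at 1 g, then given a single (−)-noradrenaline dose. Washed 1 h in Ca2+-free Krebs with 0.1 mM EDTA, with agonist reapplied until no contraction (internal Ca2+ stores depleted). Antagonist 10 nM for 30 min, then Ca2+ 1.8 mM added. Result is % decrease versus IRT without any agent; mean ± SE, 4–7 experiments.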

SMILES | inhibition [%]
COc1cccc(OC)c1OCCNC[C@H]1COc2c(OC)cccc2O1.Cl | 79
COc1cccc(OC)c1OCCNC[C@H]1COc2cccc(OC)c2O1.Cl | 60
COc1cccc(OC)c1OCCNC[C@H]1COc2cccc(F)c2O1.Cl | 100
COc1cccc(OC)c1OCCNC[C@H]1COc2cccc(Cl)c2O1.Cl | 80
COc1cccc(OC)c1OCCNC[C@H]1COc2cccc(O)c2O1.Cl | 100

Reference: ChEMBL document CHEMBL2150980 (Eur J Med Chem, 2012)
